# Experimental data published in ChEMBL document CHEMBL1125103, “Structure-activity relationships for metal-labeled blood flow tracers: comparison of keto aldehyde bis(thiosemicarbazonato)copper(II) derivatives” (J Med Chem, 1990).
# What was measured:
# [1] = Partition coefficient (logP); assay type: physicochemical; settings: octanol/water
# Outline: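 1-Octanol (1 mL) and isotonic Tris buffer pH 7.0 (1 mL) vortexed with 1–5 μL of the 67Cu-labeled aqueous complex, then centrifuged at >1200g for 5 min. Both phases were gamma counted in a window on the 185 keV peak. P = counts per g octanol / counts per g water. The octanol phase was re-extracted; the value is from the second and third extractions, mean of six measurements.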
# Rattus norvegicus [2] = organism: Rattus norvegicus; experiment: Blood levels of tracer copper in rats 2 hr after injection into the femoral vein; assay type: functional, organism-based
# Outline: (§1)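 Copper-67 bis(thiosemicarbazone) complex, 0.2 mL (1–3 μCi) in 5–10% ethanol, injected with a 27-gauge needle into the exposed femoral vein of ether-anesthetized Sprague-Dawley rats (generally 175–225 g). Dose was set by weighing the syringe. Rats were killed by decapitation; organs were excised, blotted and weighed, and counted for 67Cu by gamma counting against a diluted standard dose. Values are percent injected dose per organ, with blood volume taken as 7% of body mass. Generally four rats per time point; mean ± SD.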
# Rattus norvegicus [3] = organism: Rattus norvegicus; experiment: Kidney levels of tracer copper in rats 5 min after injection into the femoral vein; assay type: functional, organism-based; outline: as §1
# Rattus norvegicus [4] = organism: Rattus norvegicus; experiment: Liver levels of tracer copper in rats 1 min after injection into the femoral vein; assay type: functional, organism-based; outline: as §1
# Rattus norvegicus [5] = organism: Rattus norvegicus; experiment: Myocardial levels of tracer copper in rats 2 hr after injection into the femoral vein; assay type: functional, organism-based; settings: Myocardium; outline: as §1
# Rattus norvegicus [6] = organism: Rattus norvegicus; experiment: Pulmonary levels of tracer copper in rats 2 hr after injection into the femoral vein; assay type: functional, organism-based; outline: as §1
# Rattus norvegicus [7] = organism: Rattus norvegicus; experiment: (§2) Blood levels of tracer copper in rats 5 min after injection into the femoral vein; assay type: functional, organism-based; outline: as §1
# Rattus norvegicus [8] = organism: Rattus norvegicus; experiment: Kidney levels of tracer copper in rats 1 min after injection into the femoral vein; assay type: functional, organism-based; outline: as §1
# Rattus norvegicus [9] = organism: Rattus norvegicus; experiment: Brain levels of tracer copper in rats 1 min after injection into the femoral vein; assay type: functional, organism-based; outline: as §1
# Rattus norvegicus [10] = organism: Rattus norvegicus; experiment: Liver levels of tracer copper in rats 5 min after injection into the femoral vein; assay type: functional, organism-based; outline: as §1
# Rattus norvegicus [11] = organism: Rattus norvegicus; experiment: Brain levels of tracer copper in rats 2 hr after injection into the femoral vein; assay type: functional, organism-based; outline: as §1
# Rattus norvegicus [12] = organism: Rattus norvegicus; experiment: Kidney levels of tracer copper in rats 2 hr after injection into the femoral vein; assay type: functional, organism-based; outline: as §1
# Rattus norvegicus [13] = organism: Rattus norvegicus; experiment: as §2; assay type: functional, organism-based; outline: as §1; remark: listed apart in the source
# Rattus norvegicus [14] = organism: Rattus norvegicus; experiment: Myocardial levels of tracer copper in rats 5 min after injection into the femoral vein; assay type: functional, organism-based; settings: Myocardium; outline: as §1
# Rattus norvegicus [15] = organism: Rattus norvegicus; experiment: Pulmonary levels of tracer copper in rats 1 min after injection into the femoral vein; assay type: functional, organism-based; outline: as §1
# Rattus norvegicus [16] = organism: Rattus norvegicus; experiment: Blood levels of tracer copper in rats 1 min after injection into the femoral vein; assay type: functional, organism-based; outline: as §1
# Rattus norvegicus [17] = organism: Rattus norvegicus; experiment: Pulmonary levels of tracer copper in rats 5 min after injection into the femoral vein; assay type: functional, organism-based; outline: as §1
# Rattus norvegicus [18] = organism: Rattus norvegicus; experiment: Brain levels of tracer copper in rats 5 min after injection into the femoral vein; assay type: functional, organism-based; outline: as §1
# Rattus norvegicus [19] = organism: Rattus norvegicus; experiment: Myocardial levels of tracer copper in rats 1 min after injection into the femoral vein; assay type: functional, organism-based; settings: Myocardium; outline: as §1
# Rattus norvegicus [20] = organism: Rattus norvegicus; experiment: Liver levels of tracer copper in rats 2 hr after injection into the femoral vein; assay type: functional, organism-based; outline: as §1
logP [1],Substance,Injected dose (Rattus norvegicus [2]),Injected dose (Rattus norvegicus [3]),Injected dose (Rattus norvegicus [4]),Injected dose (Rattus norvegicus [5]),Injected dose (Rattus norvegicus [6]),Injected dose (Rattus norvegicus [7]),Injected dose (Rattus norvegicus [8]),Injected dose (Rattus norvegicus [9]),Injected dose (Rattus norvegicus [10]),Injected dose (Rattus norvegicus [11]),Injected dose (Rattus norvegicus [12]),Injected dose (Rattus norvegicus [13]),Injected dose (Rattus norvegicus [14]),Injected dose (Rattus norvegicus [15]),Injected dose (Rattus norvegicus [16]),Injected dose (Rattus norvegicus [17]),Injected dose (Rattus norvegicus [18]),Injected dose (Rattus norvegicus [19]),Injected dose (Rattus norvegicus [20])
1.78,Propyl glyoxal bis(thiosemicarbazone)(67Cu-n-PrTS) [listing 1 of 2 here],,,,,,,,,,,,,,,,,,,
,Propyl glyoxal bis(thiosemicarbazone)(67Cu-n-PrTS) [listing 2 of 2 here],8.5%,2.8%,11.5%,3.5%,5.2%,8.9%,2.8%,1.45%,13.7%,1.79%,3.6%,8.9%,3%,13.1%,15.2%,9.6%,1.27%,3.9%,17.3%
